Experimental data published in ChEMBL document CHEMBL1795306, “Acyl derivatives of p-aminosulfonamides and dapsone as new inhibitors of the arginine methyltransferase hPRMT1” (Bioorg Med Chem, 2011).
pIC50: −log10 of the molar value.

Tests used:
[1] = target: T1, Protein arginine N-methyltransferase 1 (Homo sapiens, UniProt Q99873); assay: Inhibition of human recombinant PRMT1-mediated arginine methylation at 10 uM using nonhistone protein Npl3 substrate by ELISA
Target sequence in this assay (Q99873 whole entry, looked up): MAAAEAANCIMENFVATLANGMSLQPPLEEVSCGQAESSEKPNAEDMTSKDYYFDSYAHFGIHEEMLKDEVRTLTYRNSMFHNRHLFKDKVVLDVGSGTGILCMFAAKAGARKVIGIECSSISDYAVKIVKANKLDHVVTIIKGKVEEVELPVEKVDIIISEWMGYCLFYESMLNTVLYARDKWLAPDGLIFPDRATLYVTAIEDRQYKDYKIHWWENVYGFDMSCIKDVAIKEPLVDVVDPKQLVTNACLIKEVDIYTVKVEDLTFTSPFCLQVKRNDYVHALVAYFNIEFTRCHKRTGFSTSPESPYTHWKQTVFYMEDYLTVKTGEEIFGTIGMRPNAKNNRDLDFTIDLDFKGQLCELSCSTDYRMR

[2] = target: T1, Protein arginine N-methyltransferase 1; assay: Inhibition of human recombinant PRMT1-mediated arginine methylation at 50 uM using nonhistone protein Npl3 substrate by ELISA
Target sequence in this assay (Q99873 whole entry, looked up): as above

[3] = target: T2, Histone-lysine N-methyltransferase SETD7 (Homo sapiens) (UniProt Q8WTS6); assay: Inhibition of methyl transferase activity of SET7/9 at 50 uM using biotinylated histone H3(1-21) substrate by In-vitro time resolved fluorescence immunosorbent methyltransferase assay
T2 sequence (whole entry): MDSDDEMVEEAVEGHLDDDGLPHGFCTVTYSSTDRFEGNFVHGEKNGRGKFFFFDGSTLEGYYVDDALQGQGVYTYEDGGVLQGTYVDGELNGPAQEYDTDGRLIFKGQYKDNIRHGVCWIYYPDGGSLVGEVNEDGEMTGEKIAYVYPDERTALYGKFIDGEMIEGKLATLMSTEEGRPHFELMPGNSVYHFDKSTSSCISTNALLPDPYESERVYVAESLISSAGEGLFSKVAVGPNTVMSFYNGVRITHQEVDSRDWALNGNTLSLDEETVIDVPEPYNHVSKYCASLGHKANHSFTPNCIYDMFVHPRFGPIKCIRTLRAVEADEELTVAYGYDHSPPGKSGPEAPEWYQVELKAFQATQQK
Procedure, shortened: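 Biotinylated human histone H3 peptide (aa 1-21, 20 pmol/well) bound to streptavidin plates. Recombinant human GST-Set7/9 preincubated with inhibitor (DMSO) 10 min at 30 °C, then transferred to wells; reaction started with SAM. Methylation detected with rabbit anti-methyl H3K4 antibody and europium-labelled anti-rabbit IgG, read by time-resolved fluorescence (340/615 nm) after enhancement solution.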

[4] = target: T1, Protein arginine N-methyltransferase 1; assay: Inhibition of human recombinant PRMT1-mediated arginine methylation using nonhistone protein Npl3 substrate by ELISA
Target sequence in this assay (Q99873 whole entry): as the sequence (Q99873 whole entry, looked up) above

## CC(NS(=O)(=O)c1ccc(N)cc1)c1ccccc1 (centres undefined)
[1]
  inhibition: 28%
[2]
  inhibition: 40%

## O=C(Cc1ccccc1)Nc1ccc(S(=O)(=O)c2ccc(NC(=O)Cc3ccccc3)cc2)cc1
[3]
  inhibition: 31%

## O=S(=O)(NCCc1ccccc1)c1ccc(Cl)cc1
[2]
  inhibition: < 5%

## Nc1ccc(S(=O)(=O)NCCc2ccc(Cl)cc2)cc1
[2]
  inhibition: < 5%

## Nc1ccc(S(=O)(=O)NCc2ccccn2)cc1
[4]
  pIC50: 4.15
[3]
  inhibition: 14%

## O=C(Cc1ccccc1)Nc1ccc(S(=O)(=O)NCCc2ccccc2)cc1
[1]
  inhibition: < 5%
[2]
  inhibition: 10%

## O=C(Nc1ccc(S(=O)(=O)NCCc2ccccc2)cc1)c1ccc(Br)cc1
[1]
  inhibition: 23%
[2]
  inhibition: 41%

## O=C(Nc1ccc(S(=O)(=O)NCCc2ccccc2)cc1)c1ccccc1
[1]
  inhibition: 15%
[2]
  inhibition: 20%

## Nc1ccc(S(=O)(=O)NCCc2ccc(O)cc2)cc1
[1]
  inhibition: 30%
[2]
  inhibition: 37%

## CC(NC(=O)c1ccc(N)cc1)c1ccccc1 (centres undefined)
[2]
  inhibition: 34%

## Nc1ccc(S(=O)(=O)NCc2ccc(Cl)cc2)cc1
[2]
  inhibition: < 5%

## COc1ccc(CNS(=O)(=O)c2ccc(N)cc2)cc1
[1]
  inhibition: 12%
[2]
  inhibition: 19%
